These results are taken from ChEMBL document CHEMBL3627719, “Discovery of bis-aryl urea derivatives as potent and selective Limk inhibitors: Exploring Limk1 activity and Limk1/ROCK2 selectivity through a combined computational study” (Bioorg Med Chem, 2015).

The target in assay [1] is Rho-associated protein kinase 2 (Homo sapiens, UniProt O75116). Put plainly: Inhibition of ROCK2 (unknown origin) after 4 hrs using 1 uM STK2 as substrate. An outline of the steps:
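HTRF kinase assay using STK2 substrate plus ATP in STK-buffer, with test compound pin-dispensed. Reaction ran 4 h at rt and was stopped with antibody and 62.5 nM streptavidin-XL in detection buffer. After a further 1 h at rt, plates were read in HTRF mode.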

In a further assay the target is LIM domain kinase 1 (Homo sapiens, UniProt P53667). Put plainly: Inhibition of LIMK1 (unknown origin) using 1 uM cofilin as substrate. An outline of the steps: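 IC50 was determined in 10-dose mode using a 3-fold serial dilution series. Reactions contained ATP, cofilin as substrate, and Limk1 enzyme at 50 nM.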

Bounds are passed on as bounds.

Chain of LIM domain kinase 1 (P53667 whole entry, the tested form may be a part): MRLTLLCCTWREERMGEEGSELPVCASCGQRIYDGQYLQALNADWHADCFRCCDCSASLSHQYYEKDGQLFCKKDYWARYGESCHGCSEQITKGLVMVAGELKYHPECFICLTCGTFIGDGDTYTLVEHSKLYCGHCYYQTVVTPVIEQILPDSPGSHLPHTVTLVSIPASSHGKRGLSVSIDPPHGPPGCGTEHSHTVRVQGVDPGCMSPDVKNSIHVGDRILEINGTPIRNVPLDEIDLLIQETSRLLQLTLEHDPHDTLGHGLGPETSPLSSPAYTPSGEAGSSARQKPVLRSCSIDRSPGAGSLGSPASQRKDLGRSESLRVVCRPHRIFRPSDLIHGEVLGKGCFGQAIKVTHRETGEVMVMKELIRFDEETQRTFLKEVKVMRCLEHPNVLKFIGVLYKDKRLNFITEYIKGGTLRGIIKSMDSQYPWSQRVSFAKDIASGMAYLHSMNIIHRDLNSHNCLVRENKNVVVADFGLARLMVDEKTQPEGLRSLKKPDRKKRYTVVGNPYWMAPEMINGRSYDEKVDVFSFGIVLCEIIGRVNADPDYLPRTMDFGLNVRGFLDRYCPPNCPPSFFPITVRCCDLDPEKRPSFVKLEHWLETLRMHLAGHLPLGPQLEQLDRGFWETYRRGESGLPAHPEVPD
Chain of Rho-associated protein kinase 2 (O75116 whole entry): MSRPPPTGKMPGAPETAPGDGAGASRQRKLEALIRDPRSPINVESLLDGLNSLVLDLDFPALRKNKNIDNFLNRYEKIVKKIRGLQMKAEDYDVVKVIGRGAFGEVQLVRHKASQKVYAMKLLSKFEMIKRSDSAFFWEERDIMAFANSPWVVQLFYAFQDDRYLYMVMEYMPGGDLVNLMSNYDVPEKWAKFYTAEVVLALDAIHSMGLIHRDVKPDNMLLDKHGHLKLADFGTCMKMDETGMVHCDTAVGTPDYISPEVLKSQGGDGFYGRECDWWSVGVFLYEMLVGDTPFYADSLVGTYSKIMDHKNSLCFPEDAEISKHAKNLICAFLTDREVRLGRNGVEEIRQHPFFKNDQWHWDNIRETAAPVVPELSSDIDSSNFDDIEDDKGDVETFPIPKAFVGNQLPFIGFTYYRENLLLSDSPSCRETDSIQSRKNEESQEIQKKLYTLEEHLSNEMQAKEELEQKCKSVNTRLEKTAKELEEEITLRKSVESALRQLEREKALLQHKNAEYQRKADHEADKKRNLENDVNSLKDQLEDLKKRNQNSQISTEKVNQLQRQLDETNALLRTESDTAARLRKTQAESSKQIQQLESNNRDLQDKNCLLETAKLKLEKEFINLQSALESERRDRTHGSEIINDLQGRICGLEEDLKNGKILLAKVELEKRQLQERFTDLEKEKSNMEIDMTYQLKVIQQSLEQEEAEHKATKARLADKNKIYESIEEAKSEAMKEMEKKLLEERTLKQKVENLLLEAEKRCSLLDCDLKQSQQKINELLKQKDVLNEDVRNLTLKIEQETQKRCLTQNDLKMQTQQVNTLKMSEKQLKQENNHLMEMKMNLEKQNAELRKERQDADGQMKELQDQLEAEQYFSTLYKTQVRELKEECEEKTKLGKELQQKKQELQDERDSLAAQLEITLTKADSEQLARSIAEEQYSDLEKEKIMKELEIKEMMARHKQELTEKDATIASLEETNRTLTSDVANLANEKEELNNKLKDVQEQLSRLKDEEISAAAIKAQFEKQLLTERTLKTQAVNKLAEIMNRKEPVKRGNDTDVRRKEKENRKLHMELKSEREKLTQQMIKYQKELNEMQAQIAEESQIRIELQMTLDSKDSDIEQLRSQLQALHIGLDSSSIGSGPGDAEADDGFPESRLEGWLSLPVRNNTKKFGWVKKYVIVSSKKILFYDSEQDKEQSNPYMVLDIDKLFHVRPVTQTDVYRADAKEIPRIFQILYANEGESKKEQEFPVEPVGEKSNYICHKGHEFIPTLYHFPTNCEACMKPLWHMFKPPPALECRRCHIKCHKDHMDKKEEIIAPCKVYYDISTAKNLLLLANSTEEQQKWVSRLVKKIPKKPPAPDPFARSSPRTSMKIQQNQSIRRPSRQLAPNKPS

For the compound `COc1ccc(NC(=O)Nc2ccc(-c3ncnc4[nH]cc(C)c34)cc2F)cc1`, the IC50 was greater than 20000 nM in assay [1] and 10 nM at LIM domain kinase 1.

For the compound `Cc1ccc(NC(=O)Nc2ccc(-c3ncnc4[nH]cc(C)c34)cc2F)cn1`, the figures for the IC50 (in assay [1]; against LIM domain kinase 1) were 2110 nM and 11 nM, respectively.

For the compound `Cc1cc(NC(=O)Nc2ccc(-c3ncnc4[nH]cc(C)c34)cc2F)ccn1`, the figures for the IC50 (in assay [1]; against LIM domain kinase 1) were 2010 nM and 19 nM, respectively.

Turning to `Cc1c[nH]c2ncnc(-c3ccc(NC(=O)Nc4cncnc4)c(F)c3)c12`, the figures for the half-maximal inhibitory concentration (IC50) (in assay [1]; against LIM domain kinase 1) were 1020 nM and 55 nM, respectively.

As for `Cc1c[nH]c2ncnc(-c3ccc(NC(=O)N(CCO)c4ccccc4)c(F)c3)c12`, the concentration for half-maximal inhibition (IC50) in assay [1] came to 4510 nM; against LIM domain kinase 1, 85 nM.
